Holding throughout (format): functional
In one assay the test system is Shigella. Kind of assay: Minimum inhibitory concentration against aerobic organism Shigella species strain 2880. The gist of the method:
(§1)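 Agar-dilution MIC in µg/mL against aerobic bacterial strains on tryptocase soy agar, with inoculum applied as spots. Most series used 10^5 cfu per spot, and a later series used 10^4 cfu per spot. In some tables, footnoted strains were instead tested on Mueller-Hinton or nutrient agar. β-Lactamase-producing strains are flagged.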

Another assay relates to Enterobacter cloacae. Kind of assay: Minimum inhibitory concentration against aerobic organism Enterobacter cloacae strain 2646. The gist of the method: as §1
The test system of the next assay is Streptococcus pyogenes. The assay is described as follows: Minimum inhibitory concentration against aerobic organism Streptococcus pyogenes strain 3124. A digest of the protocol: as §1
The next assay concerns Proteus mirabilis. Kind of assay: Minimum inhibitory concentration against aerobic organism Proteus mirabilis strain 2830. A digest of the protocol: as §1
A further assay relates to Enterococcus faecalis. Kind of assay: Minimum inhibitory concentration against aerobic organism Streptococcus faecalis strain 2864. The gist of the method: as §1
In a further assay the test system is Escherichia coli. Kind of assay: MIC against aerobic organism Escherichia coli strain 2891. The gist of the method:
as §1

Assay [1] is described as follows: Minimum inhibitory concentration against aerobic organism Salmonella schottmuelleri strain 2837. The gist of the method: as §1
The test system of a further assay is Serratia marcescens. Kind of assay: Minimum inhibitory concentration against aerobic organism Serratia marcescens strain 2852. A digest of the protocol:
as §1

A further assay has as its system Klebsiella pneumoniae. Kind of assay: Minimum inhibitory concentration against aerobic organism Klebsiella pneumoniae strain 2882. A digest of the protocol:
as §1

The test system of a further assay is Staphylococcus aureus. The assay is described as follows: Minimum inhibitory concentration against aerobic organism Staphylococcus aureus strain 2868. A digest of the protocol: as §1
The next assay concerns Pseudomonas aeruginosa. Kind of assay: Minimum inhibitory concentration against aerobic organism Pseudomonas aeruginosa strain 2835. A digest of the protocol:
as §1

Another assay has as its system Proteus vulgaris. The assay is described as follows: Minimum inhibitory concentration against aerobic organism Proteus vulgaris strain 2829. The gist of the method:
as §1

The test system of a further assay is Morganella morganii. The assay is described as follows: Minimum inhibitory concentration against aerobic organism Morganella morganii strain 2833. A digest of the protocol:
as §1

For a further assay, the system named is Klebsiella aerogenes. The assay is described as follows: Minimum inhibitory concentration against aerobic organism Enterobacter aerogenes strain 2906. The gist of the method:
as §1

The mark [2] stands for this setting: Enterobacter cloacae, read-out: MIC.
The mark [3] stands for this setting: Streptococcus pyogenes, read-out: MIC.
[4] abbreviates: Proteus mirabilis, read-out: MIC.
Setting [5] is: Escherichia coli, read-out: MIC.
Setting [6] is: Serratia marcescens, read-out: MIC.
Where [7] appears, read: Klebsiella pneumoniae, read-out: MIC.
The mark [8] stands for this setting: Staphylococcus aureus, read-out: MIC.
The mark [9] stands for this setting: Proteus vulgaris, read-out: MIC.
Where [10] appears, read: Morganella morganii, read-out: MIC.
Where [11] appears, read: Klebsiella aerogenes, read-out: MIC.

In brackets after ≈: the same amount, converted by molar mass.

One may read the MIC as the lowest concentration that inhibits growth of the organism. With `COC[n+]1ccc(N[C@@H]2C(=O)N3C(C(=O)[O-])=C(CSc4nnnn4C)CS[C@H]23)cc1`, the MIC is 0.5 µg/mL (≈ 1.11 µM) in the assay with Shigella (Shigella, read-out: MIC); 32 µg/mL (≈ 71.2 µM) in the assay on Enterobacter cloacae (setting [2]); 0.125 µg/mL (≈ 0.278 µM) in the assay with Streptococcus pyogenes (setting [3]); 64 µg/mL (≈ 142 µM) in the assay on Proteus mirabilis (setting [4]); greater than 128 µg/mL against Enterococcus faecalis; 0.125 µg/mL (≈ 0.278 µM) with Escherichia coli (setting [5]). For the same compound, the minimum inhibitory concentration (MIC) in assay [1] (Salmonella, read-out: MIC) is 1 µg/mL (≈ 2.22 µM); in the assay on Serratia marcescens (setting [6]), greater than 128 µg/mL; in the assay with Klebsiella pneumoniae (setting [7]), 1 µg/mL (≈ 2.22 µM); in the assay on Staphylococcus aureus (setting [8]) it was 16 µg/mL (≈ 35.6 µM); against Pseudomonas aeruginosa it was greater than 128 µg/mL; in the assay on Proteus vulgaris (setting [9]) it was less than 0.06 µg/mL. Moreover, the minimal inhibitory concentration (MIC) was greater than 128 µg/mL with Morganella morganii (setting [10]) and 64 µg/mL (≈ 142 µM) with Klebsiella aerogenes (setting [11]).

Regarding `Cc1c[n+](C)ccc1N[C@@H]1C(=O)N2C(C(=O)[O-])=C(CSc3nnnn3C)CS[C@H]12`, the minimal inhibitory concentration (MIC) with Shigella (Shigella, read-out: MIC) was 16 µg/mL (≈ 36.9 µM); with Enterobacter cloacae (setting [2]), 16 µg/mL (≈ 36.9 µM); in the assay on Streptococcus pyogenes (setting [3]), 32 µg/mL (≈ 73.8 µM); with Proteus mirabilis (setting [4]), 16 µg/mL (≈ 36.9 µM); in the assay on Enterococcus faecalis, greater than 128 µg/mL; in the assay on Escherichia coli (setting [5]), 8 µg/mL (≈ 18.5 µM). Besides, the minimum inhibitory concentration (MIC) is 128 µg/mL (≈ 295 µM) in assay [1] (Salmonella, read-out: MIC); greater than 128 µg/mL in the assay on Serratia marcescens (setting [6]); 16 µg/mL (≈ 36.9 µM) in the assay with Klebsiella pneumoniae (setting [7]); greater than 128 µg/mL in the assay on Staphylococcus aureus (setting [8]); greater than 128 µg/mL against Pseudomonas aeruginosa; 1 µg/mL (≈ 2.31 µM) in the assay on Proteus vulgaris (setting [9]). Moreover, the figures for the minimal inhibitory concentration (MIC) with Morganella morganii (setting [10]) and in the assay with Klebsiella aerogenes (setting [11]) were 16 µg/mL (≈ 36.9 µM) and 8 µg/mL (≈ 18.5 µM), respectively.

Take `CC1(C)SC2C(Nc3cc[n+](Cc4ccccc4)cc3)C(=O)N2[C@H]1C(=O)[O-]` (some centres undefined): the minimal inhibitory concentration (MIC) was 0.25 µg/mL (≈ 0.652 µM) in the assay on Shigella (Shigella, read-out: MIC); 4 µg/mL (≈ 10.4 µM) in the assay with Enterobacter cloacae (setting [2]); 0.25 µg/mL (≈ 0.652 µM) in the assay on Streptococcus pyogenes (setting [3]); 128 µg/mL (≈ 334 µM) against Enterococcus faecalis; 4 µg/mL (≈ 10.4 µM) in the assay with Escherichia coli (setting [5]); 0.125 µg/mL (≈ 0.326 µM) in assay [1] (Salmonella, read-out: MIC). Moreover, the MIC came to 16 µg/mL (≈ 41.7 µM) with Klebsiella pneumoniae (setting [7]) and 64 µg/mL (≈ 167 µM) in the assay on Staphylococcus aureus (setting [8]).

As for `Cn1nnnc1SCC1=C(C(=O)[O-])N2C(=O)[C@@H](Nc3cc[n+](C)cc3)[C@H]2SC1` (stereo in doubt; 15a), the MIC against Shigella came to 1 µg/mL (≈ 2.38 µM); against Enterobacter cloacae, 1 µg/mL (≈ 2.38 µM); against Streptococcus pyogenes it was 2 µg/mL (≈ 4.77 µM); against Proteus mirabilis, 8 µg/mL (≈ 19.1 µM); in the assay with Escherichia coli, 0.5 µg/mL (≈ 1.19 µM); in assay [1], 8 µg/mL (≈ 19.1 µM). Moreover, the MIC in the assay on Serratia marcescens amounted to 1 µg/mL (≈ 2.38 µM); in the assay with Klebsiella pneumoniae, 8 µg/mL (≈ 19.1 µM); against Staphylococcus aureus, 64 µg/mL (≈ 153 µM); in the assay with Proteus vulgaris, 0.25 µg/mL (≈ 0.596 µM); in the assay with Morganella morganii it was 4 µg/mL (≈ 9.54 µM); against Klebsiella aerogenes, 0.5 µg/mL (≈ 1.19 µM).

Turning to `CC(=O)OCC1=C(C(=O)[O-])N2C(=O)[C@@H](Nc3cc[n+](Cc4ccccc4)cc3)[C@H]2SC1`, the MIC in the assay with Shigella (Shigella, read-out: MIC) was less than 0.06 µg/mL; in the assay on Enterobacter cloacae (setting [2]) it was 4 µg/mL (≈ 9.1 µM); with Proteus mirabilis (setting [4]), greater than 128 µg/mL; in the assay on Enterococcus faecalis, 128 µg/mL (≈ 291 µM); in the assay on Escherichia coli (setting [5]), 0.5 µg/mL (≈ 1.14 µM); in assay [1] (Salmonella, read-out: MIC), less than 0.06 µg/mL. Besides, the MIC with Serratia marcescens (setting [6]) is greater than 128 µg/mL; in the assay on Klebsiella pneumoniae (setting [7]) it was less than 0.06 µg/mL; in the assay on Staphylococcus aureus (setting [8]) it was 4 µg/mL (≈ 9.1 µM); with Pseudomonas aeruginosa, greater than 128 µg/mL; with Proteus vulgaris (setting [9]), 0.125 µg/mL (≈ 0.284 µM); with Morganella morganii (setting [10]), greater than 128 µg/mL. For the same compound, the MIC with Klebsiella aerogenes (setting [11]) is 16 µg/mL (≈ 36.4 µM).

As for `O=C([O-])C1=CCS[C@@H]2[C@H](Nc3cc[n+](Cc4ccccc4)cc3)C(=O)N12`, the minimum inhibitory concentration (MIC) with Shigella (Shigella, read-out: MIC) was less than 0.06 µg/mL; in the assay on Enterobacter cloacae (setting [2]), 8 µg/mL (≈ 21.8 µM); in the assay with Proteus mirabilis (setting [4]) it was greater than 128 µg/mL; against Enterococcus faecalis, 128 µg/mL (≈ 348 µM); with Escherichia coli (setting [5]), 1 µg/mL (≈ 2.72 µM); in assay [1] (Salmonella, read-out: MIC) it was less than 0.06 µg/mL. Besides, the minimum inhibitory concentration (MIC) in the assay with Serratia marcescens (setting [6]) was greater than 128 µg/mL; in the assay with Klebsiella pneumoniae (setting [7]), less than 0.06 µg/mL; in the assay with Staphylococcus aureus (setting [8]) it was 16 µg/mL (≈ 43.5 µM); with Pseudomonas aeruginosa, 128 µg/mL (≈ 348 µM); with Proteus vulgaris (setting [9]) it was 0.125 µg/mL (≈ 0.34 µM); in the assay with Morganella morganii (setting [10]), greater than 128 µg/mL. In the assay with Klebsiella aerogenes (setting [11]), the minimum inhibitory concentration (MIC) came to 64 µg/mL (≈ 174 µM).

As for `C[n+]1ccc(NC(C(=O)NC2C(=O)N3C2SC(C)(C)[C@@H]3C(=O)[O-])c2ccccc2)cc1` (some centres undefined), the MIC with Shigella (Shigella, read-out: MIC) is 25 µg/mL (≈ 56.8 µM); with Enterobacter cloacae (setting [2]) it was greater than 100 µg/mL; with Streptococcus pyogenes (setting [3]) it was less than 0.39 µg/mL; against Enterococcus faecalis it was 12.5 µg/mL (≈ 28.4 µM); in the assay on Escherichia coli (setting [5]), greater than 100 µg/mL; in [1] (Salmonella, read-out: MIC), 6.25 µg/mL (≈ 14.2 µM). Moreover, the minimum inhibitory concentration (MIC) in the assay with Klebsiella pneumoniae (setting [7]) is greater than 100 µg/mL; in the assay with Staphylococcus aureus (setting [8]), 3.12 µg/mL (≈ 7.08 µM).

With `CC1(C)SC2C(Nc3cc[n+](COCC(Cl)(Cl)Cl)cc3)C(=O)N2[C@H]1C(=O)[O-]` (some centres undefined), the MIC in the assay with Shigella (Shigella, read-out: MIC) is less than 0.06 µg/mL; in the assay on Enterobacter cloacae (setting [2]), 0.5 µg/mL (≈ 1.1 µM); with Enterococcus faecalis, 128 µg/mL (≈ 281 µM); with Escherichia coli (setting [5]), 0.5 µg/mL (≈ 1.1 µM); in assay [1] (Salmonella, read-out: MIC) it was less than 0.06 µg/mL; with Klebsiella pneumoniae (setting [7]), 0.5 µg/mL (≈ 1.1 µM). The MIC in the assay on Staphylococcus aureus (setting [8]) was greater than 128 µg/mL.

The record behind these values is ChEMBL document CHEMBL1122046, “Quaternary heterocyclylamino beta-lactams: a generic alternative to the classical acylamino side chain” (1982).
